Assays:
Format in all cases: functional
SK-MEL-5 = test: Growth inhibition of human SK-MEL-5 cells at 10^-4 M after 48 hrs by SRB assay; parameters: scale not given: the % may be the effect or the level left
NCI-H23 [1] = test: Growth inhibition of human NCI-H23 cells at 10^-6 M after 48 hrs by SRB assay; parameters: scale not given: the % may be the effect or the level left
NCI-H23 [2] = test: Growth inhibition of human NCI-H23 cells after 48 hrs by SRB assay; settings: NCI-H23, 48 h
Outline: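 Adherent NCI-60 lines grown in RPMI 1640 with 5% FBS, seeded at 5000–40,000 cells/well, and preincubated 24 h at 37 °C, 5% CO2. Compound, stocked in DMSO, given either once at 10^-5 M or at five 10-fold dilutions for 48 h. Cells fixed with cold TCA (final 10%), stained with 0.4% SRB, and read at 515 nm. GI50 taken as 50% reduction in net protein increase versus time-zero and control plates.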

COc1ccc(-c2nn3cc(-c4cccc(N)c4)nc3s2)cc1
Activity (SK-MEL-5): -96%
Activity (NCI-H23 [1]): 84%
GI50 (NCI-H23 [2]): 4.9 µM
TGI (NCI-H23 [2]): > 100 µM
CC50 (NCI-H23 [2]; read-out: LC50 (the source's name)): > 100 µM
